Assay outcomes as filed in PubChem BioAssay.
PKA-R1A activ: PKA-R1A complex activation; P00514+P68181; PKA-R1A dissociation, Cy5-IP20 fluorescence polarization; scaled: DMSO 0%, 113 µM cGMP 100%; activation, % at 11.4 µM; hit rate 0.083% among 340,000;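 active means percent activation above the mean of all tested compounds plus 3 SD, cut at about 19% in these data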;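 further: higher means more PKAc released from R1A so a rise in polarization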
Tn6 DDE FP: DD(E)-Tn6 binding inhibition, primary FP screen. Fibrin DD(E) TRITC-Tn6 fluorescence polarization displacement. inhibition, % at 8.3 µM. hit rate 0.21% among 370,000. AID 720509. P02675;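 active means inhibition above a per-campaign cutoff: mean of compounds within control limits plus 3 SD, cut at about 15% in these data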;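 further: 0% = median of all compound wells on the plate and 100% = blocking peptide control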
PKA-R2B activ: activates the human PKA-R2B holoenzyme complex; P22694+P31323; PKA-R2B holoenzyme dissociation, Cy5-IP20 fluorescence polarization; R2B truncated from residue 108, S112A mutant; 0% DMSO only, 100% 113 µM cGMP; activation, % at 11.4 µM; hit rate 0.079% among 340,000; AID 504700;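 active means activation above a cutoff set at the mean over all compounds plus 3 SD, cut at about 18% in these data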;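 further: higher means more holoenzyme dissociation and a rise in polarization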
Target sequence (P31323 whole entry, looked up, other chains not shown, the tested form may be a part): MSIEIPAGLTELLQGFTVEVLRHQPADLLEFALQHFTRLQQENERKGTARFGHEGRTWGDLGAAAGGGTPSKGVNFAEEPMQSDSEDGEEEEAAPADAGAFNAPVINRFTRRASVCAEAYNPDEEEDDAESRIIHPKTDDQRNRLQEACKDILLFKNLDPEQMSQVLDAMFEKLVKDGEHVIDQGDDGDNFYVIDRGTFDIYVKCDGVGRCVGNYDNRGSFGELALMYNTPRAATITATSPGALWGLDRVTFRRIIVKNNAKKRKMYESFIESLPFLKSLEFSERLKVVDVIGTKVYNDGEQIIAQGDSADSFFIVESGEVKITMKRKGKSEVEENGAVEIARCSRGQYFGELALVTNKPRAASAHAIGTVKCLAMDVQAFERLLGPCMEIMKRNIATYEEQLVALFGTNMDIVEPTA
DDE Tn7 FP inh: inhibitors of Tn7 peptide binding to human fibrin DD(E). P02675. AID 720508. hit rate 0.13% among 370,000. FP displacement of FITC-Tn7 peptide from fibrin DD(E); 0% = median of compound wells per plate. inhibition, % at 8.3 µM;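 active means inhibition above the mean of compounds falling within the control limits plus 3 SD of them, cut at about 14% in these data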;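 further: 0% = plate median of compound wells and 100% = 10 µM Aha-Tn7 peptide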
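system = human fibrin DD(E) protein | quantity = DD(E) 2 µM final | medium = Tris/NaCl/CaCl2 buffer, pH 7.8 | also added = labelled Tn7 tracer, 0.1 µM | compound dosing = single point at 8.3 µM | timing = compound with protein 10 min, then 3 h after probe, room temperature | signal = FP measurement | benchmarks = Aha-Tn7 high control | repeats = one replicate per compound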
Neddyl block: blocks human cullin neddylation. P61081+Q13564. TR-FRET cullin neddylation, biochemical. inhibition, % at 25 µM. hit rate 0.58% among 360,000. AID 651699; in the data active means inhibition above about 36%
Neddyl conf: cullin neddylation inhibition, confirmation | shares compounds with Neddyl block | TR-FRET cullin neddylation biochemical assay | calls only at 25 µM | hit rate 13% among 1,800; in the data active means inhibition above about 40%;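 further: neddylation substrate is the cullin 1 ring ligase complex with SKP2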
Active calls of the source: *. In the library only some 1% were active in any assay of this set; here they are far more common.

How did N#Cc1nc(-c2ccccc2F)oc1NCCc1ccccn1 do in these assays?
PKA-R1A activ: 5; Tn6 DDE FP: -7; PKA-R2B activ: 2; DDE Tn7 FP inh: -2; Neddyl block: 39*; Neddyl conf: inactive

Results for CC(C)C[C@@H](CCCc1ccccc1)CCC(=O)N(c1ccccc1)c1ccccc1 ?
Tn6 DDE FP: 0; DDE Tn7 FP inh: 1

How did Cc1cc2c(=Cc3ccc(N(C)C)cc3)c3ccccc3n2[n+]1C do in these assays?
PKA-R1A activ: -3; Tn6 DDE FP: -17; PKA-R2B activ: -2; DDE Tn7 FP inh: -6; Neddyl block: -206

How did CCOC(=O)C(=CNc1cccc(C)c1C)C(=O)OCC do in these assays?
PKA-R1A activ: 3; Tn6 DDE FP: -2; PKA-R2B activ: 0; DDE Tn7 FP inh: 4; Neddyl block: -5

How did CCC/C(=C1/c2ccccc2C(=O)N1c1ccccc1)c1ccc2[nH]ccc2c1 do in these assays?
PKA-R1A activ: -10; Tn6 DDE FP: -5; PKA-R2B activ: -21; DDE Tn7 FP inh: -5; Neddyl block: 44*; Neddyl conf: inactive

How did COC(=O)c1nc(N)sc1-c1ccccc1 do in these assays?
PKA-R1A activ: -3; Tn6 DDE FP: -1; PKA-R2B activ: 10; DDE Tn7 FP inh: -2; Neddyl block: 40*

Results for CCN1/C(=C/C=C/c2sc3ccccc3[n+]2CC)Sc2ccccc21 ?
PKA-R1A activ: -15; PKA-R2B activ: -12; Neddyl block: -9

How did COc1ccc(S[C@]2(C(=O)N3CCOCC3)CC(=O)N[C@@H]2c2ccc(OC)cc2)cc1 do in these assays?
Tn6 DDE FP: -1; DDE Tn7 FP inh: 8

What do the screens show for `COc1ccc(-c2nc3c(n2O)CCC/C3=N\O)cc1`?
PKA-R1A activ: -2; Tn6 DDE FP: 12; PKA-R2B activ: 6; DDE Tn7 FP inh: 2; Neddyl block: 45*; Neddyl conf: inactive

Results for Cc1cccc(NC(=S)N/N=C/c2cccn2Cc2ccc(F)cc2)c1 ?
PKA-R1A activ: -14; Tn6 DDE FP: -5; PKA-R2B activ: -2; DDE Tn7 FP inh: -8; Neddyl block: 51*

What do the screens show for `O=CN1CCN(C(=O)C2CCN(c3ncnc4c3sc3cccc(F)c34)CC2)CC1`?
Tn6 DDE FP: -2; DDE Tn7 FP inh: 9

How did CCCOc1ccc(-c2nc(C#N)c(N3CCc4ccccc4C3)o2)cc1 do in these assays?
PKA-R1A activ: -11; Tn6 DDE FP: -4; PKA-R2B activ: -6; DDE Tn7 FP inh: -1; Neddyl block: 49*; Neddyl conf: inactive

Results for CCc1ccc(-c2ccc3nnc(SCC(N)=O)n3n2)cc1 ?
PKA-R1A activ: -5; Tn6 DDE FP: -1; PKA-R2B activ: 5; DDE Tn7 FP inh: 5; Neddyl block: 44*; Neddyl conf: inactive

How did Cc1ccc(S(=O)(=O)Nc2nc3ccccc3nc2NCC2CCCO2)cc1C (stereo unspecified) do in these assays?
PKA-R1A activ: -12; Tn6 DDE FP: -2; PKA-R2B activ: -5; DDE Tn7 FP inh: -2; Neddyl block: 39*; Neddyl conf: inactive

What do the screens show for `COc1ccc(NC(=O)CN(C)C(=O)c2cc(-c3ccc(Cl)cc3)nc3ccccc23)cc1`?
PKA-R1A activ: -9; Tn6 DDE FP: -7; PKA-R2B activ: 3; DDE Tn7 FP inh: 2; Neddyl block: -12

How did O=C(O)Cn1nc2c3c(cccc3c1=O)-c1ccccc1-2 do in these assays?
PKA-R1A activ: 4; Tn6 DDE FP: 1; PKA-R2B activ: -1; DDE Tn7 FP inh: 4; Neddyl block: 54*; Neddyl conf: inactive

How did CCOC(=O)CC(=O)CSc1ccc2nnc(-c3cccc(F)c3)n2n1 do in these assays?
PKA-R1A activ: -5; Tn6 DDE FP: 2; PKA-R2B activ: -19; DDE Tn7 FP inh: 3; Neddyl block: 38

Results for Oc1cccc(Nc2ncnc3c2oc2ccccc23)c1 ?
PKA-R1A activ: -7; Tn6 DDE FP: -1; PKA-R2B activ: -3; DDE Tn7 FP inh: -4; Neddyl block: 48*

What do the screens show for `Cc1ccc(Cn2cc(CN3[C@H](C)COc4cc(Br)ccc4S3(=O)=O)nn2)cc1`?
Tn6 DDE FP: -1; DDE Tn7 FP inh: -10

How did CC(C)CN1CCC(CN2C(=S)NC[C@@H]2Cc2ccccc2)CC1 do in these assays?
Tn6 DDE FP: 0; DDE Tn7 FP inh: -7

Results for COc1ccc(Nc2nc(-c3ccncc3)nc3ccccc23)cc1 ?
PKA-R1A activ: 6; Tn6 DDE FP: -1; PKA-R2B activ: 7; DDE Tn7 FP inh: 2; Neddyl block: 43*; Neddyl conf: inactive

What do the screens show for `COc1ccc(-c2cc(C(=O)OCC(=O)N3CCCCC3)c3ccccc3n2)cc1OC`?
PKA-R1A activ: 2; Tn6 DDE FP: 4; PKA-R2B activ: -2; DDE Tn7 FP inh: 2; Neddyl block: 45*; Neddyl conf: inactive

Results for COc1ccc(C2C3=C(Nc4ncnn42)c2ccccc2CCC3)cc1 (stereo unspecified) ?
PKA-R1A activ: -5; Tn6 DDE FP: 12; PKA-R2B activ: -9; DDE Tn7 FP inh: 3; Neddyl block: 44*; Neddyl conf: inactive

What do the screens show for `Cc1cc(/C=c2\sc3nc4ccccc4n3c2=O)c(C)n1-c1ccc(C(=O)O)cc1`?
PKA-R1A activ: -2; Tn6 DDE FP: 4; PKA-R2B activ: 2; DDE Tn7 FP inh: 6; Neddyl block: 40*

Results for O=C(Nc1ccc(N2C(=O)[C@@H]3[C@H](C2=O)[C@@H]2C=C[C@H]3C2)c(Cl)c1)c1ccccn1 ?
Tn6 DDE FP: 0; DDE Tn7 FP inh: -6

How did O=C(N/N=C/c1c(O)n(Cc2ccccc2)c(=O)c2ccccc12)c1cccnc1 do in these assays?
PKA-R1A activ: -12; Tn6 DDE FP: -14; PKA-R2B activ: -1; DDE Tn7 FP inh: -9; Neddyl block: 42*

How did COc1ccc(/C=N/Nc2ncnc3c2[nH]c2ccccc23)c(OC)c1OC do in these assays?
PKA-R1A activ: -6; Tn6 DDE FP: -4; PKA-R2B activ: -3; DDE Tn7 FP inh: -2; Neddyl block: 28

How did Cc1nc2cc(F)ccc2n1C1CCN(C(=O)c2c(F)cccc2F)CC1 do in these assays?
PKA-R1A activ: 0; Tn6 DDE FP: 5; PKA-R2B activ: 8; DDE Tn7 FP inh: 1; Neddyl block: 45*; Neddyl conf: inactive

What do the screens show for `C[C@H]1[C@@H](OC(=O)Nc2cccc(Cl)c2)CC[C@@]23CCCN2C(=O)CCC[C@@H]13`?
Tn6 DDE FP: 7; DDE Tn7 FP inh: 8
